In general, IC50 refers to the concentration that inhibits the measured activity by half. One may read the fraction unbound as the share of the substance not bound to proteins or other matrix. Low readings indicate little free substance, high ones much free substance.

The source of these data is PMC5524211 (Nuclear medicine and biology, 2017).

Data set [1] concerns ATR. To be noted: cited from earlier work.
Data set [2] has as its target ATR (Homo sapiens, UniProt Q13535). Put plainly: Competitive displacement assay of [18F]-ATRi by Ve-821 in U251 MG cells. In kind it is cell-based. In a few lines:
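U251 MG cells were grown in MEM with 10% heat-inactivated FBS and penicillin/streptomycin, then seeded at 10^5 cells 24 h before the assay. The 18F-labelled test tracer (final 0.667 nM) was co-incubated with unlabelled competitor (0–1333 nM) for 1 h at 37 °C. Cells were PBS-washed twice, lysed with 1 N NaOH, and bound 18F was γ-counted. Percent bound was run in triplicate and fitted against competitor concentration.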

For data set [3] the following is noted: 1-octanol / 25 mM phosphate buffered saline pH 7.4.
For data set [4] the following is noted: 4 h post injection, healthy athymic nude mice, i.v.
Another data set relates to U251 MG cells. Put plainly: In vitro cell uptake. In kind it is cell-based, human. In a few lines: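 U251 MG cells were plated at 0.5 million/well the day before, PBS-washed twice, then incubated with 18F-labelled test tracer (6 μCi/well) in MEM at 37 °C for 0–240 min. For blocking, a 100-fold excess of unlabelled ATR inhibitor was co-incubated. At each time point, cells were PBS-washed twice and lysed in 1 M NaOH (10 min, 37 °C), and lysate activity was γ-counted.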

The nature of another data set: Plasma protein binding. In kind it is in vitro ADME. Particulars: serum. The essentials: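 Equilibrium dialysis: 500 μM non-radioactive test compound in serum against PBS, 4 h at 37 °C on an orbital shaker at 100 rpm. Samples from both chambers were protein-precipitated (90/10 acetonitrile/water, 0.1% formic acid) and analysed by HPLC with peak integration. % bound = [1 − (buffer conc./plasma conc.)]×100, reported as mean ± SD.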

Data set [5] in a line: Chemical Hydrophobicity Index. In kind it is physicochemical. To be noted: from HPLC retention time. The essentials: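 Reverse-phase HPLC retention times were measured for a set of standards with known CHI to build a standard curve. The CHI of the non-radioactive (19F) test compound was calculated from its retention time on that curve.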
Where [6] appears, read: blocked with 100-fold excess Ve-821 pre-injected 30 min before, 120 min p.i.

SMILES strings stand for the structures.

Sequence of ATR (Homo sapiens, UniProt Q13535) (Q13535 whole entry): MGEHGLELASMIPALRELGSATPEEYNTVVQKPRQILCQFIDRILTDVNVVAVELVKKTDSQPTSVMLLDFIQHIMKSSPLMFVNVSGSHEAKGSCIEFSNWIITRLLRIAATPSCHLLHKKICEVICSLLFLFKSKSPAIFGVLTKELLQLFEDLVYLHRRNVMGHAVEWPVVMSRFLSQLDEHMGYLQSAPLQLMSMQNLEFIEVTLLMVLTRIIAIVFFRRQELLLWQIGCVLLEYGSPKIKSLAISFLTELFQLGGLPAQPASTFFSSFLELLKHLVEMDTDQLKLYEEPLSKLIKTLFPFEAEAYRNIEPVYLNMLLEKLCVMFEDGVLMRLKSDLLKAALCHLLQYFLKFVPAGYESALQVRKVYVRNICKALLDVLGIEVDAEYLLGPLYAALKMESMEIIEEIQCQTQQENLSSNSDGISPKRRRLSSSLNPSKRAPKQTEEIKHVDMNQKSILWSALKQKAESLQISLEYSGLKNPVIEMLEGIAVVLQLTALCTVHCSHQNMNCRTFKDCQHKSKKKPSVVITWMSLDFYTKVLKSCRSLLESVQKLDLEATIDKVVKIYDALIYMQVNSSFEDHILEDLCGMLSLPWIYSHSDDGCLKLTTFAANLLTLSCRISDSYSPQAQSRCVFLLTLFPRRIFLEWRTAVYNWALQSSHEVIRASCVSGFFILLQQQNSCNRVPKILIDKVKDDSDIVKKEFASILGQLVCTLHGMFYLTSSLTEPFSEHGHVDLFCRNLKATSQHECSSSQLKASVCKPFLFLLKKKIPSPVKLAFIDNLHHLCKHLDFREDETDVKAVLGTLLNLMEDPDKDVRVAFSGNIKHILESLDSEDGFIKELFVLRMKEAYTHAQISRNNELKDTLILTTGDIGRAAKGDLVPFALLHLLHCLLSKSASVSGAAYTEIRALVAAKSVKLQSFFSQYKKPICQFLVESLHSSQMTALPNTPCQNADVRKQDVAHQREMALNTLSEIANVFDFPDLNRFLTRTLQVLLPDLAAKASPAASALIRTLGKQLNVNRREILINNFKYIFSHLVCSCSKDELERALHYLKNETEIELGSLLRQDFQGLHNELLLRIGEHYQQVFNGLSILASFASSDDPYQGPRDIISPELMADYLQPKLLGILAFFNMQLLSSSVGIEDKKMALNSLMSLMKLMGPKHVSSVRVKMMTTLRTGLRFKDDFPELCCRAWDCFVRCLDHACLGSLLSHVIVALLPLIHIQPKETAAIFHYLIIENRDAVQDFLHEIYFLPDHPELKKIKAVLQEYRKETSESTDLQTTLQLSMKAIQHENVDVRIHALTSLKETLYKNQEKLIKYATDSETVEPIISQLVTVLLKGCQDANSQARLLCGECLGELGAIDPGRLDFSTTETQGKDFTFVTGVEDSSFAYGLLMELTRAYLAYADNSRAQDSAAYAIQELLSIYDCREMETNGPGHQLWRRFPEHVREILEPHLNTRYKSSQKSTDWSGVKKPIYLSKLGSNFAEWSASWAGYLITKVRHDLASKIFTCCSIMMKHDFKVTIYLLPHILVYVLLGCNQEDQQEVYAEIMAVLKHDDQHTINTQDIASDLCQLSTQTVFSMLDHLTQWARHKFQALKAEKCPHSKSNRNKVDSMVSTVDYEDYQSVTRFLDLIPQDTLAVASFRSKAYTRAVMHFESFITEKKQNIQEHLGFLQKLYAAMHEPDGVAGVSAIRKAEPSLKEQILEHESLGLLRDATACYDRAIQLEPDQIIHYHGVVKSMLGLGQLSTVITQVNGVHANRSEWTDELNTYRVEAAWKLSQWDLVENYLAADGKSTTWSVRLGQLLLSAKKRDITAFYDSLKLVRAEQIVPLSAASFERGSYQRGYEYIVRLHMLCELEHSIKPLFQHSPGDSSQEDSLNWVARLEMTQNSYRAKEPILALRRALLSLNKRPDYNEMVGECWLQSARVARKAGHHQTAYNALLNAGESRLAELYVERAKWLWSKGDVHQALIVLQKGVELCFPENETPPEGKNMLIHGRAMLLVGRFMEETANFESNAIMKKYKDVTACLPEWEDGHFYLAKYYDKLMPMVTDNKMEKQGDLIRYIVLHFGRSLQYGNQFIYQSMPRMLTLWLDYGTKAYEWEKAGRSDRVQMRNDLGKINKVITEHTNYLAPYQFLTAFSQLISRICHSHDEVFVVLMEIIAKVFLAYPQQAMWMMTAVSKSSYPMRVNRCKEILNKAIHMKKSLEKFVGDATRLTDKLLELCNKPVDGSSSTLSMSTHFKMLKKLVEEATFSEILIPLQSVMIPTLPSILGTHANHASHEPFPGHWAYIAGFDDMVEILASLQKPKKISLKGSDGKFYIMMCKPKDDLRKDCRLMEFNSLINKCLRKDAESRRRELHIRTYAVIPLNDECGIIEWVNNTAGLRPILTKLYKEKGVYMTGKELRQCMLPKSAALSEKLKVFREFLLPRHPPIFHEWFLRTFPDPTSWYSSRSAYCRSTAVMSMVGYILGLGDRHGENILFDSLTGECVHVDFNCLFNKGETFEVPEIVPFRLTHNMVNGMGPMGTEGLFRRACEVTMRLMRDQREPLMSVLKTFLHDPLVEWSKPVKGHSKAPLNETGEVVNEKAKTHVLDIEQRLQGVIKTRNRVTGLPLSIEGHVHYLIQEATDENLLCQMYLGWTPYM
Sequence of ATR (Homo sapiens, UniProt Q13535) (Q8WXE1 whole entry partner): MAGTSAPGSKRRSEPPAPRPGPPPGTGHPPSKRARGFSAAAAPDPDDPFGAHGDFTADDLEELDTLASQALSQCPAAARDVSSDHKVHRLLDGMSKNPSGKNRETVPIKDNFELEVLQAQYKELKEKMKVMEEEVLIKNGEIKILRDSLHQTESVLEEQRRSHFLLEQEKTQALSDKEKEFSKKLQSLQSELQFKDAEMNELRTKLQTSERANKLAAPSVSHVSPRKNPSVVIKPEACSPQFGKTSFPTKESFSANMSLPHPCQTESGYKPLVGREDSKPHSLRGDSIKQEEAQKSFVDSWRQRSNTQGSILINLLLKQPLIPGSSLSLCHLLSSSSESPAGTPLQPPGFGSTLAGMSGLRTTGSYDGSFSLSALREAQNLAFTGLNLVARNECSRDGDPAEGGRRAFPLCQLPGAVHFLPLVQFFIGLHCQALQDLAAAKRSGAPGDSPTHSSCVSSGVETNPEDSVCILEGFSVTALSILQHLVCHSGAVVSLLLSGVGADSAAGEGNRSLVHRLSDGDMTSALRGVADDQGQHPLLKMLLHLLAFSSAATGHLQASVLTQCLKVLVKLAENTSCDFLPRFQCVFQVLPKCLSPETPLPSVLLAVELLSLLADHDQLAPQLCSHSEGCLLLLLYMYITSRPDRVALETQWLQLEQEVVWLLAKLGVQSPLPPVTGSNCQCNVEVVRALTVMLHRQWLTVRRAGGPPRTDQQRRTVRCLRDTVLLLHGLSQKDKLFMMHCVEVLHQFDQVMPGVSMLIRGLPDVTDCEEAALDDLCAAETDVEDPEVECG

Consider `CS(=O)(=O)c1ccc(-c2cnc(N)c(C(=O)Nc3ccccc3)n2)cc1` [Ve-821], for which the IC50 in the data set on ATR [1] was 26 nM; at ATR [2] it was 38 nM.

`CS(=O)(=O)c1ccc(-c2cnc(N)c(C(=O)Nc3ccc([18F])cc3)n2)cc1` [[^18F]-9, 3-amino-N-(4-[^18F]phenyl)-6-(4-(methylsulfonyl)phenyl)pyrazine-2-carboxamide]: the LogPO/W in [3] is on record as 1.6. Also, the tumor-to-brain ratio in the data set on U251 MG xenograft (U251 MG xenograft mice) is given as greater than 15. Also, in the data set with U251 MG xenograft (biodistribution, 120 min p.i.), the kidney uptake was 3.51 ± 0.23 %ID/g and the liver uptake worked out at 3.68± 1.39 %ID/g. In the data set with U251 MG xenograft (setting [6]), the “blood uptake, blocked” value is 0.84 ± 0.3 %ID/g and the “tumor uptake, blocked” value was determined as 0.46 ± 0.12 %ID/g. The blood uptake in the data set with U251 MG xenograft (unblocked, 120 min p.i., i.v.) is reported as 1.85 ± 0.47 %ID/g. Besides, the “ex vivo blood stability (tracer stable)” value in data set [4] is listed as “greater than 97%”. In addition, the “cell uptake, blocked” value with U251 MG cells (U251 MG cells blocked with Ve-821 (100-fold excess), co-incubated 240 min) came to 0.16±0.1%. The cell uptake in the data set on U251 MG cells (U251 MG cells, 240 min incubation with [18F]-ATRi only) worked out at 3.5 ± 0.1%. Under “2-phase decay curve, healthy mice, i.v.”, the “clearance from bloodstream (fast phase)” value is on record as less than 10 min. Also, the weighted blood half-life (single bolus intravenous injection via tail vein, nude mice, two-phase decay fit) is on record as 6.2 min.

In the case of `CS(=O)(=O)c1ccc(-c2cnc(N)c(C(=O)Nc3ccc(F)cc3)n2)cc1` [compound 5, 3-amino-N-(4-fluorophenyl)-6-(4-(methylsulfonyl)-phenyl)pyrazine-2-carboxamide], the fraction unbound at 4 h, 500 μM in “Plasma protein binding” is roughly 0.1. In data set [5], this molecule came in with a CHI value of 76.8.
